Bioassay records as filed in PubChem.
Compounds with a hit are over-represented: about 2.7% of the library has one in this group of screens.
PTPN22 act: LYP (human) phosphatase activation; Q9Y2R2; recombinant LYP, DiFMUP fluorescence; 0 = plate median, 100 = signal doubled; activation, % at 2 µM; 96,000 compounds, 0.11% hits; AID 697;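 active means activation at 2 µM above a set limit, the mean plus 5 SD, cut at about 37% in these data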
Plk1 PBD FP: Plk1 (human) PBD binding inhibition. Plk1 PBD phosphopeptide binding, fluorescence polarization. P53350. inhibition, %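 (tested at about 20 µM)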. 97,000 compounds, 0.13% hits; in the data active means inhibition above about 34%, passing the limit was not always enough
LYP inh 2: LYP (human) phosphatase inhibition; Q9Y2R2; recombinant LYP catalytic domain, DiFMUP fluorescence; inhibition, % at 2 µM; 96,000 compounds, 0.21% hits; AID 640;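 active means inhibition at 2 µM at or above a set limit, the screen mean plus 3 SD, cut at about 24% in these data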
PLK1 inh: inhibitors of human PLK1 kinase. P53350. recombinant PLK1 kinase, TR-FRET peptide phosphorylation. inhibition, % at 10 µM. 97,000 compounds, 0.53% hits. AID 619;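 active means inhibition of 50% or more in the single-concentration screen; inactive means inhibition below 50%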
Rev-RRE block: inhibitors of HIV-1 Rev-RRE RNA interaction; P05866; Rev peptide-RRE RNA binding, FRET; inhibition, % at 8 µM; 97,000 compounds, 0.79% hits; AID 704;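 active means inhibition above the screen-wide mean plus 3 SD, cut at about 35% in these data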
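Test system – labelled RRE RNA duplex and labelled Rev peptide · Reagent – labelled Rev peptide · Doses – one concentration, 8 µM nominal · Incubation – 5 + 15 min at 25 °C · Signal – FRET fluorescence readout · Read-out basis – % inhibition of FRET ratio versus controls · Control set – DMSO wells as 0% and neomycin B wells as 100% inhibition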
hDAT+cocaine: human DAT dopamine uptake with cocaine, either direction; LLC-PK1 hDAT cells, [14C]-dopamine uptake with cocaine IC80; actives deviate in either direction; B-score at 10 µM; 110,000 compounds, 1.3% hits; AID 449768;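 active means Z score or B-score, a plate-position-corrected score, falls beyond the plate's 99.7% confidence bounds, in either direction; inactive means both scores lie inside the 99.7% bounds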
Target sequence (Q01959 whole entry, looked up): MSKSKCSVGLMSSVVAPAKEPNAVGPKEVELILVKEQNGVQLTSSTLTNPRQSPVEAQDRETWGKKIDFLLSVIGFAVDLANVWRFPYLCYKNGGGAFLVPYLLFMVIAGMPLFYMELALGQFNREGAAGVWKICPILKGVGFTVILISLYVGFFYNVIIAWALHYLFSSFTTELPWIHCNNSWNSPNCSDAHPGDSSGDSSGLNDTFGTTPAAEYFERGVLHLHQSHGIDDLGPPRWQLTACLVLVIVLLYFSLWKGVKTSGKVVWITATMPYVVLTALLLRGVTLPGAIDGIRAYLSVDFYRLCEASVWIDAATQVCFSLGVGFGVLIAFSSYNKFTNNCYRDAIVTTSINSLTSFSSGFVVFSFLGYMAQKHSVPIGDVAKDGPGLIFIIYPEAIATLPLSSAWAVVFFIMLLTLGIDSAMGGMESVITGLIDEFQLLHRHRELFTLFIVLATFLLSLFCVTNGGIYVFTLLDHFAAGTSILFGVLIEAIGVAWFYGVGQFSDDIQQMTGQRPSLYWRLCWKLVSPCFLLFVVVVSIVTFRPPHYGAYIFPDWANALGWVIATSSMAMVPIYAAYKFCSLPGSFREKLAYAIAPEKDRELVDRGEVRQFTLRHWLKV
Of the large screens only hits and unclear results are named; the others gave an inactive call; ! = a repeat was not active; [ ] = another dose, or the depositor's remark.

O=C(Nc1nc(-c2nc3ccccc3s2)cs1)C1COc2ccccc2O1 (stereo not given)	none (no result: PTPN22 act, Plk1 PBD FP, LYP inh 2, PLK1 inh, Rev-RRE block)
O=C(Nc1ccccc1)c1cccnc1N1CCCC1	none
CC(C)NC(=O)CSc1nnc(C2CC2)n1-c1ccccc1	none
CN1CCN(c2ccccc2NC(=O)c2ccc(OCc3ccccc3)cc2)CC1	hDAT+cocaine 2.6
O=C(NCCCn1ccnc1)c1ccc(Br)c(S(=O)(=O)N2CCOCC2)c1	hDAT+cocaine -8.4
CCCc1nc2ccccc2c(=O)n1/N=C/c1ccc(O)cc1O	hDAT+cocaine -8.8
COCCCn1c(SCc2ccccc2)nc2cc(OC)c(OC)cc2c1=N	hDAT+cocaine 8.2
Cc1ccc2cc(C)c3nnc(SCC(=O)Nc4nc5c(s4)CCCC5)n3c2c1	none
O=C(NCc1ccccc1)c1onc(CSc2ccccc2)c1C(=O)NCc1ccccc1	hDAT+cocaine 1.58 (no result: PTPN22 act, Plk1 PBD FP, LYP inh 2, PLK1 inh, Rev-RRE block)
COc1ccccc1CNC(=O)C1CC(c2ccccc2[N+](=O)[O-])=NO1 (stereo not given)	none
Cc1ccccc1-c1nc(S(=O)(=O)c2ccc(Cl)cc2)c(NCCN2CCOCC2)o1	hDAT+cocaine 1.85
COCCN1C(=O)N[C@@H](CCc2ccccc2)[C@H](C(=O)OC)[C@H]1C	none (no result: PTPN22 act, Plk1 PBD FP, LYP inh 2, PLK1 inh, Rev-RRE block)
CCOC(=O)C(C(=O)OCC)C(C(=O)OCC)N1CCOCC1 (stereo not given)	none
Cc1c(NC(=O)c2ccc3c(c2)OCO3)c(=O)n(-c2ccccc2)n1C	none
Nc1ncncc1-c1ccc([N+](=O)[O-])cc1	none
CCOC(=O)c1cc2n(c1/N=C/N(C)C)-c1ccccc1C2=O	Rev-RRE block 135.2[fluorescence artefact?]
N#Cc1c(Sc2ncc(C(F)(F)F)cc2Cl)nsc1C/C=N\OCc1c(F)cccc1Cl	Rev-RRE block 61
CCOC(=O)c1c(C)n(C)c2ccc(OCC(O)Cn3c(C)nc4ccccc43)cc12 (stereo not given)	hDAT+cocaine 2
Cc1cccc(C)c1N1CCN(c2ccc3nnc(C(F)(F)F)n3n2)CC1	none
CCN(Cc1cc2cc(OC)ccc2[nH]c1=O)C(=O)Cc1ccc(OC)cc1	hDAT+cocaine -3.2
COC(=O)CN1C(c2ccccc2)=Nc2ccc(Cl)cc2C1c1ccccc1 (stereo not given)	none
COc1ccc(-c2c3c(=O)n(C)c(=O)n(C)c3cn2Cc2cccnc2)cc1	hDAT+cocaine -8.7
CCN1C(=O)c2cccc3c(NC(=O)c4ccc(S(=O)(=O)N(C)C)cc4)ccc1c23	none (no result: PTPN22 act, Plk1 PBD FP, LYP inh 2, PLK1 inh, Rev-RRE block)
CCOc1ccc(NC(=O)CN2CCN(CC(=O)c3ccc(OCC)cc3)CC2)cc1	hDAT+cocaine 2
CCCCn1c(-c2ccccc2)cnc1SCC(=O)NCCc1ccc(OC)c(OC)c1	none (no result: PTPN22 act, LYP inh 2)
CC1(C)Cc2ccccc2-c2nc(NCCCO)n(-c3ccccc3)c(=O)c21	none (no result: PTPN22 act, Plk1 PBD FP, LYP inh 2, PLK1 inh, Rev-RRE block)
COc1[nH]c(/N=C/c2ccccc2)c(C#N)c1C#N	Rev-RRE block 38.0
CCCN(CCC)C(=O)Cn1ccc(=N)c2ccccc21	none
NC(=O)C1CCN(c2ccc3c(c2)S(=O)(=O)c2ccccc2C3=O)CC1	none (no result: PTPN22 act, Plk1 PBD FP, LYP inh 2, PLK1 inh, Rev-RRE block)
O=c1ccn(Cc2ccccc2)c(=O)n1Cc1ccccc1	hDAT+cocaine 2.79
Cc1ccc(C2NC(=O)c3c(sc4c3CCN(C)C4)N2)o1 (stereo not given)	none
CCCCc1nc2n[nH]c(N)c2c2c1CCCC2	PLK1 inh 58
CCN1C(=O)c2cccc3c(NC(=O)c4ccc(S(=O)(=O)N5CCOCC5)cc4)ccc1c23	hDAT+cocaine 3.7
O=C(CSc1nnc(Cc2ccccc2)o1)N1CCCc2ccccc21	hDAT+cocaine 2.6 (no result: PTPN22 act, Plk1 PBD FP, LYP inh 2, PLK1 inh, Rev-RRE block)
N=c1oc2c3c4c(cc2cc1C(=O)Nc1ccccc1)CCCN4CCC3	Rev-RRE block 126.7[fluorescence artefact?]
Cc1nn(-c2ccccc2)c(C)c1C(=O)OCC(=O)NC12CC3CC(CC(C3)C1)C2	hDAT+cocaine 3.1
CCSc1nnc2c(n1)OC(c1ccc(C(=O)O)cc1)N(C(C)=O)c1ccccc1-2 (stereo not given)	PLK1 inh 64.9 (no result: PTPN22 act, LYP inh 2)
CCOc1ccc(C2C(C#N)=C(N)SC(N)=C2C#N)c(OCC)c1	none
CC1Oc2ccccc2C=C1/C=C1/SC(N2CCOCC2)=NC1=O (stereo not given)	Rev-RRE block 37
